Experimental data published in ChEMBL document CHEMBL5705891, “Small-molecule kinase inhibitors provide insight into Mps1 cell cycle function” (Nat Chem Biol, 2010).
Blank lines part the entries; values can stand above or below the compound they belong to. The source made the active and inactive calls. No cut-off for these calls is given here.

What was measured:
UTRM10 [1] = assay: Reversal of Paclitaxel-induced mitotic arrest in UTRM10 cells (unknown origin) by immunoblot analysis; type: functional, cell-based
U2OS [2] = assay: Induction of extra centrosomes in cell populations of thymidine-treated human U2OS cells expressing H2B-GFP and Plk4 overexpression assessed as fold delay in anaphase onset measured for 30 mins by time lapse imaging analysis relative to control; type: functional; details: 0.5 h
Procedure, shortened: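 Doxycycline-inducible Plk4 U2OS cells expressing H2B-GFP were blocked with thymidine for 18 hrs and released into doxycycline (2 μg·ml⁻¹) for 10 hrs. A second 18-hr thymidine block followed, then release for 6 hrs before 5 μM inhibitor, with or without Plk4 induction. Cells were imaged by time-lapse at 37°C, 5% CO₂, timed from NEBD, and bipolar versus multipolar anaphases were scored. Values are mean ± SD of 3 independent experiments.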

[3] = biological target: T1, Serine/threonine-protein kinase PLK4 (Homo sapiens) (UniProt O00444); assay: Induction of Plk4 in human U2OS cells assessed as increase in cell populations with extra centrosomes by centrin staining based analysis relative to control; details: filed as activator
T1 sequence (whole entry): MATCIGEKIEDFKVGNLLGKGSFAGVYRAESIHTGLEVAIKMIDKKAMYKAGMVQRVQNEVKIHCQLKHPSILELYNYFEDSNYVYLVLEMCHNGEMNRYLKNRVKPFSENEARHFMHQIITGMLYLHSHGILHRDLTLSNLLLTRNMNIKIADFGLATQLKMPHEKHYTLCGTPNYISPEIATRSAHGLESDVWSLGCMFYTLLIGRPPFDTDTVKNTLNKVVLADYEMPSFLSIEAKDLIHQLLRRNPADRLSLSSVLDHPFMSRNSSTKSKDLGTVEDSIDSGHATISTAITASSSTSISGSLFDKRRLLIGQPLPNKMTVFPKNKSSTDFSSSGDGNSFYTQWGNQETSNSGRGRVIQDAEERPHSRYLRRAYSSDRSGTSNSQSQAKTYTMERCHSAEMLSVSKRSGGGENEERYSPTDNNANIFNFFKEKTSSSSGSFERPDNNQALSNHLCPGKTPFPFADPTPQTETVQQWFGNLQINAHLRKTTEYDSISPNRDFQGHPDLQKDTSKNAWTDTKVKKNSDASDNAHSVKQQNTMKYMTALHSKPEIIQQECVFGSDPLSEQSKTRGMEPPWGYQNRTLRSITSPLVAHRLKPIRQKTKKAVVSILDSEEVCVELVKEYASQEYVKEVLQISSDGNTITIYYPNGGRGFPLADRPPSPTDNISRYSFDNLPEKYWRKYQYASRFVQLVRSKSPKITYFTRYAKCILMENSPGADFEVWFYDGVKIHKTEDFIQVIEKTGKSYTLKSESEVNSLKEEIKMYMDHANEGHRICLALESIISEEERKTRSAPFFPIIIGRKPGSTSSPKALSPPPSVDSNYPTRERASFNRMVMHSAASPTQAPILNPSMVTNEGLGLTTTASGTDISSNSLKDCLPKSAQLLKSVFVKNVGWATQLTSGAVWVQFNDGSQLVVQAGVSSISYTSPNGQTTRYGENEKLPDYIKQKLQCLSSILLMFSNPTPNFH
Procedure, shortened: (§1)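 U2OS cells with doxycycline-inducible Plk4 were induced with doxycycline (2 μg·ml⁻¹) or given DMSO. Metaphase spindles carrying more than 2 centrosomes were counted by centrin staining (~300 spindles), and spindle polarity was followed by centrin/α-tubulin/DNA immunofluorescence.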

[4] = biological target: T1, Serine/threonine-protein kinase PLK4 (Homo sapiens); assay: Induction of Plk4 in human U2OS cells assessed as bipolar cell division of cell populations with extra centrosomes by centrin staining based analysis; details: filed as activator; procedure, shortened: as §1
[5] = biological target: T1, Serine/threonine-protein kinase PLK4 (Homo sapiens); assay: Induction of Plk4 in human U2OS cells assessed as resolution of metaphase multipolar spindles into bipolar spindles in anaphase in cell populations with extra centrosomes by centrin staining based analysis; details: filed as activator; procedure, shortened: as §1
UTRM10 [6] = assay: Effect on thymidine-treated UTRM10 cells (unknown origin) with Mps1-/- incubated for 24 to 72 hrs by immunoblot analysis; type: functional, cell-based; details: time lower 24.0 hrs, time upper […]
U2OS [7] = assay: Reversal of s-trityl cysteine-induced mitotic arrest in human U2OS cells assessed as Ser10 phosphorylated Histone H3-positive 4c population at 10 uM incubated for 16 hrs by flow cytometry (reference value: 50 %); type: functional
UTRM10 [8] = assay: Upregulation of phosphorylated histone H3 level in UTRM10 cells (unknown origin) upto 10 uM by immunoblot analysis; type: functional, cell-based
[9] = biological target: Serine/threonine-protein kinase PLK4 (Homo sapiens, UniProt O00444); assay: Binding affinity to PLK4 (unknown origin) assessed as dissociation constant by Ambit kinase binding assay
[10] = biological target: Serine/threonine-protein kinase PLK3 (Homo sapiens, UniProt Q9H4B4); assay: Binding affinity to PLK3 (unknown origin) assessed as dissociation constant by Ambit kinase binding assay
U2OS [11] = assay: Reversal of s-trityl cysteine-induced mitotic arrest in human U2OS cells assessed as Ser10 phosphorylated Histone H3-positive 4c population at 5 uM incubated for 16 hrs by flow cytometry (reference value: 50 %); type: functional
[12] = biological target: Serine/threonine-protein kinase PLK1 (Homo sapiens, UniProt P53350); assay: Binding affinity to PLK1 (unknown origin) assessed as dissociation constant by Ambit kinase binding assay
[13] = biological target: T2, Cyclin-G-associated kinase (Homo sapiens) (UniProt O14976); assay: Inhibition of GAK (unknown origin) assessed as residual enzyme activity at 10 uM by Ambit kinase binding assay relative to control
T2 sequence (whole entry): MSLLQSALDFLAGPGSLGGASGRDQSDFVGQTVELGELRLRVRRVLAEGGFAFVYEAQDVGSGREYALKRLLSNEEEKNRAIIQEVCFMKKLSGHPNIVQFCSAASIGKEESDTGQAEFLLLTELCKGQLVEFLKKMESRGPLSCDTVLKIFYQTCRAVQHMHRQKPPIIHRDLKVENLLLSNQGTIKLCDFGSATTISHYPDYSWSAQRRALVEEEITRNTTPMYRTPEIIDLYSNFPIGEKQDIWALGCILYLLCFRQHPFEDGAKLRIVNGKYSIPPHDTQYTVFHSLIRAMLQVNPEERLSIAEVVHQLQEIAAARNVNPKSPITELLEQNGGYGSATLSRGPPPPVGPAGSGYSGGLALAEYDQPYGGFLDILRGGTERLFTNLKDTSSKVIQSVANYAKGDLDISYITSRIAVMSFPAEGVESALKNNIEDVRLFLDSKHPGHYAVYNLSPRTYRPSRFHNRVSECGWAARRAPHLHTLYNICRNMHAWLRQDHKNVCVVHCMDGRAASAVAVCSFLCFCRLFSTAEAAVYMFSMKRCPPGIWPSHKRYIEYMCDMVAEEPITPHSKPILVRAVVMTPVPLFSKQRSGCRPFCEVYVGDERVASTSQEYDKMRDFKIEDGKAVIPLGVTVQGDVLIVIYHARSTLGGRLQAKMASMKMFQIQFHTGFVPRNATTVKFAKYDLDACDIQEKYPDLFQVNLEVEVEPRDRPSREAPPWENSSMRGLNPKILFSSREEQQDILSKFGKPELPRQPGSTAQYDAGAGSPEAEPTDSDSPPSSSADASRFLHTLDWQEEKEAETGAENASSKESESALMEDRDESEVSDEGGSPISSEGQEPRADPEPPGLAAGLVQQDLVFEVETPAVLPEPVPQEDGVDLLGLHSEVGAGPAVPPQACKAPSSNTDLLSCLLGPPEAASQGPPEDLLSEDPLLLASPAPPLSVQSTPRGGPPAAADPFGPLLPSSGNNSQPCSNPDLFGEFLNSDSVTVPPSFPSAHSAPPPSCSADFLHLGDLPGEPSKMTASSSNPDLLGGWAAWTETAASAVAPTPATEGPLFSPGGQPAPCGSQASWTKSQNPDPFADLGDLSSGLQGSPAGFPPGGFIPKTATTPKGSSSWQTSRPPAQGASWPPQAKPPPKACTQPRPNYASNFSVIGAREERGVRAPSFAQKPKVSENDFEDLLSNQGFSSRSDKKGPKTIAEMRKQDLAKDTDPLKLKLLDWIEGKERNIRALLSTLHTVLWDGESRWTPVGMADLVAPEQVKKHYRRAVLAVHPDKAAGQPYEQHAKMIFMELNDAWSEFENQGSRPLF

U2OS [14] = assay: Reversal of nocodazole-induced mitotic arrest in human U2OS cells assessed as decrease in cyclin B level at 0.3 to 10 uM incubated for 4 hrs by immunoblot analysis; type: functional, cell-based; details: dose 0.3-10 µM
[15] = biological target: Serine/threonine-protein kinase 33 (Homo sapiens, UniProt Q9BYT3); assay: Binding affinity to STK33 (unknown origin) assessed as dissociation constant by Ambit kinase binding assay
U2OS [16] = assay: Reversal of nocodazole-induced mitotic arrest in human U2OS cells assessed as decrease in cyclin B level at 10 uM incubated for 4 hrs in presence of MG132 by immunoblot analysis; type: functional, cell-based
[17] = biological target: Receptor-type tyrosine-protein kinase FLT3 (Homo sapiens) (UniProt P36888); assay: Inhibition of FLT3 (unknown origin) assessed as residual enzyme activity at 10 uM by Ambit kinase binding assay relative to control
[18] = biological target: Cyclin-G-associated kinase (Homo sapiens, UniProt O14976); assay: Binding affinity to GAK (unknown origin) assessed as dissociation constant by Ambit kinase binding assay
[19] = biological target: Protein-tyrosine kinase 2-beta (Homo sapiens, UniProt Q14289); assay: Inhibition of PTK2B (unknown origin) assessed as residual enzyme activity at 10 uM by Ambit kinase binding assay relative to control
Sequence of Protein-tyrosine kinase 2-beta (Q14289 whole entry, looked up): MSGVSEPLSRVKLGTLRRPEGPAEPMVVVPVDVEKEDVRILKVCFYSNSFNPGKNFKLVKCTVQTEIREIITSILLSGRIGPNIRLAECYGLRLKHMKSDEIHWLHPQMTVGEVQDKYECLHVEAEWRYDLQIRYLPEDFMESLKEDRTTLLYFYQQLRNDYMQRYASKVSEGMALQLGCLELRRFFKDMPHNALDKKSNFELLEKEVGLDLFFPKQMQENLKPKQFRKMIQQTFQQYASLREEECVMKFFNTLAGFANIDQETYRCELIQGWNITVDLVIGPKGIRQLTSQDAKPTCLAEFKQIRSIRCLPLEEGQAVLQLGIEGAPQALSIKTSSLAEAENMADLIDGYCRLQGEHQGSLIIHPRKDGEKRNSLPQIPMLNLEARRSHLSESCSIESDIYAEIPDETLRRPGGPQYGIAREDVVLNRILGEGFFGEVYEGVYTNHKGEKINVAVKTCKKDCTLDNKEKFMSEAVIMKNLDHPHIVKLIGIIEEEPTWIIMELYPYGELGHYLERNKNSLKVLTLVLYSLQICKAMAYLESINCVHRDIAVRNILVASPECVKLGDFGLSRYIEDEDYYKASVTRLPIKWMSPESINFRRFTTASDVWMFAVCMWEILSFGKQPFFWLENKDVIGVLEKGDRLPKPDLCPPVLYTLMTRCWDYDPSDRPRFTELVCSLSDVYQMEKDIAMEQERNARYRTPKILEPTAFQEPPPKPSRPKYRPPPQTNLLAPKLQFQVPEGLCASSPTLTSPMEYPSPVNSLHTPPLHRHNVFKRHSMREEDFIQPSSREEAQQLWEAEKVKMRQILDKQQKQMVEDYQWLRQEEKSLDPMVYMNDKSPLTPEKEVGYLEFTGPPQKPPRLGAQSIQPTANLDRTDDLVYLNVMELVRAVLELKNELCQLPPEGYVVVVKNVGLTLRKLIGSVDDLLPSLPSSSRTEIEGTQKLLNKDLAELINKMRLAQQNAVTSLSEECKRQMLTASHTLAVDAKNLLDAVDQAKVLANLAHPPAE

Sequence of Serine/threonine-protein kinase PLK1 (P53350 whole entry): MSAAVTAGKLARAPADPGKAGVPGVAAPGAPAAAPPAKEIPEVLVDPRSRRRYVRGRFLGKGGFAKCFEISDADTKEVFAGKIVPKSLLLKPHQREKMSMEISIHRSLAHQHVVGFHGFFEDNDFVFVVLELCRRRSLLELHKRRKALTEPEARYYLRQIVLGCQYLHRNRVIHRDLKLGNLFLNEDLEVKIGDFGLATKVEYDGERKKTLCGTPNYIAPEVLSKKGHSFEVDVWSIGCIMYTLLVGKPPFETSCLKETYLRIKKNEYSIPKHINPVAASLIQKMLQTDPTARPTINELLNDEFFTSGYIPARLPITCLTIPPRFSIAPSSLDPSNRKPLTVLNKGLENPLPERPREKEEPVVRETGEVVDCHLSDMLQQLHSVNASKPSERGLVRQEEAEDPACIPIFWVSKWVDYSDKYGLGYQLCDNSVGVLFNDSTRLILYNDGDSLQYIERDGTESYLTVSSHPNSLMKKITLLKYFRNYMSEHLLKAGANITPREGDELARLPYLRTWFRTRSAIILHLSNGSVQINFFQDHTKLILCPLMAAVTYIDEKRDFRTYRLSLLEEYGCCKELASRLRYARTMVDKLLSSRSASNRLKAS
Sequence of Serine/threonine-protein kinase 33 (Q9BYT3 whole entry): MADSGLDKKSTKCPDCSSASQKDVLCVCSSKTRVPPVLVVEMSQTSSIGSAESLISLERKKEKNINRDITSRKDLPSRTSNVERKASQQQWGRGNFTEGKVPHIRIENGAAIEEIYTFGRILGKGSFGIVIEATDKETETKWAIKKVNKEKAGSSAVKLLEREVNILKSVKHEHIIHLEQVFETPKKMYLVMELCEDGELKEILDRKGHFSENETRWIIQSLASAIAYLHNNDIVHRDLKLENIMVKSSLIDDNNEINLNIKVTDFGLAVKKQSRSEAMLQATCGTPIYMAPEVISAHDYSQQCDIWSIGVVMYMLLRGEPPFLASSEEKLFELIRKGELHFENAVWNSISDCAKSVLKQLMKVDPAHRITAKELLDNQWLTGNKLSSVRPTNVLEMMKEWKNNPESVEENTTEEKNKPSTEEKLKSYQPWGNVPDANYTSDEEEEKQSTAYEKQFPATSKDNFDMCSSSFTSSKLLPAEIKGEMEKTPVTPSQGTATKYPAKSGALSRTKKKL
Sequence of Serine/threonine-protein kinase PLK3 (Q9H4B4 whole entry): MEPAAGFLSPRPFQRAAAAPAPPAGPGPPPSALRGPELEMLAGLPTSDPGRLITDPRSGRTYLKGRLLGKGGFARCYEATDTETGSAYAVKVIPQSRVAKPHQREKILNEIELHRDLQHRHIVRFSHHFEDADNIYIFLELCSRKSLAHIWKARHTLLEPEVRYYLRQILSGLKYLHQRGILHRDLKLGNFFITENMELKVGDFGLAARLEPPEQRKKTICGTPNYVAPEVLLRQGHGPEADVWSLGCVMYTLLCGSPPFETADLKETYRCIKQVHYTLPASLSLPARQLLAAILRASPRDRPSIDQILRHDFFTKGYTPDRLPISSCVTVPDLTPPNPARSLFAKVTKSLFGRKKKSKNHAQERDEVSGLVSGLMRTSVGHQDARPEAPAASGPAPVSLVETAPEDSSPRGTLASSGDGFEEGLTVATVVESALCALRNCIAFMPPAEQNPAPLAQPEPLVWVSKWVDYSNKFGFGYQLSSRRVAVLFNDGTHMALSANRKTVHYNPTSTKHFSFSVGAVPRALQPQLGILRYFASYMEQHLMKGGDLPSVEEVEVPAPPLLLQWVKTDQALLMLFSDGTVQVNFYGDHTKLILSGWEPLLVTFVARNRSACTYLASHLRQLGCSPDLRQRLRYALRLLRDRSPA
Sequence of Receptor-type tyrosine-protein kinase FLT3 (Homo sapiens) (P36888 whole entry): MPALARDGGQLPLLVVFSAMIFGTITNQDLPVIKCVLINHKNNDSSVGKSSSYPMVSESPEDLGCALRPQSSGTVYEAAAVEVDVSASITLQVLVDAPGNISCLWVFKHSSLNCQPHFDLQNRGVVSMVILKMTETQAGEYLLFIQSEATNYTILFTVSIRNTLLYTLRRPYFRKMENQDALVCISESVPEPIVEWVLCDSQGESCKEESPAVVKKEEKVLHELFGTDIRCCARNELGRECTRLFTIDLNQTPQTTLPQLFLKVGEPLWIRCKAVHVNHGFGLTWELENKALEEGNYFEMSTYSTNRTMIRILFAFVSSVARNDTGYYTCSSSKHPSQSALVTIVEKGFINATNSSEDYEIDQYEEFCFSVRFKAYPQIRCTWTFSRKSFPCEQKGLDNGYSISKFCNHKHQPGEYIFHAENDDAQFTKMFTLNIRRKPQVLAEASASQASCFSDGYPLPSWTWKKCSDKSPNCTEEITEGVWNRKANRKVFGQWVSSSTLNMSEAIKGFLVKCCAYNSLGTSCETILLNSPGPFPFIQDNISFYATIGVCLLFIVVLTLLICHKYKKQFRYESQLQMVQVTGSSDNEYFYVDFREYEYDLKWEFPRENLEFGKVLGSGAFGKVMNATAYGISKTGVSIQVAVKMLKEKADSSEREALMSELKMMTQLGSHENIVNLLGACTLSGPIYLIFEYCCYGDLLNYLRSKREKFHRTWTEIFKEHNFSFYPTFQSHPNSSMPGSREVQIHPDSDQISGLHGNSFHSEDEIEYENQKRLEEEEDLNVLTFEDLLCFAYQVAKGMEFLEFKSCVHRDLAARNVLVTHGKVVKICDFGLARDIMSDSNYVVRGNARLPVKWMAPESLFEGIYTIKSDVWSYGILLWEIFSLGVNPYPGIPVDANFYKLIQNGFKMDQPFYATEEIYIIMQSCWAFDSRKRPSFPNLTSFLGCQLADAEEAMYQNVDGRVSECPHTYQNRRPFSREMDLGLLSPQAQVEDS

Structure (SMILES): Cc1cc(Nc2cc(N3CCN(C)CC3)nc(Sc3ccc(NC(=O)C4CC4)cc3)n2)n[nH]1
- Activity (UTRM10 [1]): Active

- Activity [3]: 80%
- Activity [4]: Active
- Activity [5]: Active
Structure (SMILES): C[C@H]1c2cccc(O)c2C(=O)C2=C(O)[C@]3(O)C(=O)C(C(N)=O)=C(O)[C@@H](N(C)C)[C@@H]3[C@@H](O)[C@@H]21 [DOXYCYCLINE ANHYDROUS]
- fold change (FC) (U2OS [2]): 2
- Activity (UTRM10 [6]): inactive

- Kd [9]: 3.1 µM
- Kd [10]: 1.6 µM
- Kd [12]: 0.061 µM
- Activity [13]: 2%
- Kd [15]: 5 µM
- Activity [17]: 0%
- Kd [18]: 0.14 µM
- Activity [19]: 24%
Structure (SMILES): CCOc1cc(N2CCC(O)CC2)ccc1Nc1ncc2c(n1)N(C1CCCC1)CCC(=O)N2C
- Activity (U2OS [7]): 4%
- Activity (UTRM10 [8]): Active
- Activity (U2OS [11]): 14%
- Activity (U2OS [14]): Active
- Activity (U2OS [16]): inactive
